According to ChEMBL document CHEMBL1828575, “Design, synthesis and antiproliferative activities of biarylolefins based on polyhydroxylated and carbohydrate scaffolds” (Eur J Med Chem, 2011):

Legend:
Format in all cases: functional
UACC-257 = assay: Cytotoxicity against human UACC257 cells assessed as cellular growth at 10 uM after 48 hrs by SRB assay
Summary of the method: (§1)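 NCI-60 panel lines grown in RPMI 1640 with 5% FBS and 2 mM L-glutamine. Plated at 5000–40,000 cells/well and preincubated 24 h at 37 °C, 5% CO₂, with time-zero plates fixed in TCA. Compounds, dissolved in DMSO and diluted in medium, were applied for 48 h. Cells were TCA-fixed (10% final for adherent, 16% for suspension) and stained with 0.4% SRB in 1% acetic acid. Dye was solubilised in 10 mM Tris base and read at 515 nm; growth was expressed as a percentage of untreated control.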

SN12C = assay: Cytotoxicity against human SN12C cells assessed as cellular growth at 10 uM after 48 hrs by SRB assay; summary of the method: as §1
MDA-MB-435 = assay: Antitumor activity against human MDA-MB-435 cells after 48 hrs by SRB assay; conditions: MDA-MB-435, 48 h
Summary of the method: (§2)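 NCI60 panel in RPMI 1640 with 5% FBS and 2 mM L-glutamine. Cells were plated at 5000–40,000/well by doubling time, held 24 h, then time-zero plates were TCA-fixed. Five concentrations (10-fold or half-log dilutions of DMSO stocks) were applied for 48 h at 37 °C, 5% CO2. Cells were fixed with cold TCA (10% final adherent, 16% suspension) and stained with 0.4% SRB. Bound dye was dissolved in 10 mM Tris and read at 515 nm. GI50, TGI and LC50 were calculated per line.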

MCF7 = assay: Cytotoxicity against human MCF7 cells assessed as cellular growth at 10 uM after 48 hrs by SRB assay; summary of the method: as §1
UO-31 = assay: Antitumor activity against human UO31 cells after 48 hrs by SRB assay; conditions: UO-31, 48 h
Summary of the method: (§3)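 NCI60 panel cells grown in RPMI 1640 with 5% FBS and 2 mM L-glutamine, plated at 5000–40,000 cells/well and preincubated 24 h at 37 °C, 5% CO₂. Compound was added from DMSO at five concentrations, 10-fold or 1/2 log dilutions, then incubated 48 h.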

SK-MEL-2 = assay: Cytotoxicity against human SK-MEL-2 cells assessed as cellular growth at 10 uM after 48 hrs by SRB assay; summary of the method: as §1
NCI-H23 = assay: Cytotoxicity against human NCI-H23 cells assessed as cellular growth at 10 uM after 48 hrs by SRB assay; summary of the method: as §1
BT-549 = assay: Antitumor activity against human BT549 cells after 48 hrs by SRB assay; conditions: BT-549, 48 h
Summary of the method: (§4)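 NCI60 screen: cells grown in RPMI 1640 with 5% FBS and 2 mM L-glutamine, plated at 5000–40,000 cells/well by doubling time, preincubated 24 h at 37 °C with 5% CO2. Compounds were diluted from DMSO stocks and given for 48 h, at five concentrations for dose response. A time-zero plate was TCA-fixed. Cells were TCA-fixed, stained with 0.4% SRB and read at 515 nm, with growth expressed relative to untreated controls.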

HCT-15 = assay: Antiproliferative activity against human HCT15 cells after 48 hrs by SRB assay; conditions: HCT-15, 48 h; summary of the method: as §4
Malme-3M [1] = assay: Cytotoxicity against human MALME-3M cells assessed as cellular growth at 10 uM after 48 hrs by SRB assay; summary of the method: as §1
MDA-MB-231 = assay: Cytotoxicity against human MDA-MB-231 cells assessed as cellular growth at 10 uM after 48 hrs by SRB assay; summary of the method: as §1
T47D = assay: Antitumor activity against human T47D cells after 48 hrs by SRB assay; summary of the method: as §3
Malme-3M [2] = assay: Antitumor activity against human MALME-3M cells after 48 hrs by SRB assay; summary of the method: as §2
EKVX = assay: Cytotoxicity against human EKVX cells assessed as cellular growth at 10 uM after 48 hrs by SRB assay
Summary of the method: (§5)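 NCI60 single-dose screen of cells in RPMI 1640 with 5% FBS and 2 mM L-glutamine, preincubated 24 h at 37 °C, 5% CO₂. Cells were then exposed 48 h to compound added from DMSO stock. TCA-fixed, stained with 0.4% SRB in 1% acetic acid, dye solubilised in 10 mM Tris base and read at 515 nm. Growth is given as percent of untreated control.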

OVCAR-3 = assay: Antitumor activity against human OVCAR3 cells after 48 hrs by SRB assay; conditions: OVCAR-3, 48 h; summary of the method: as §2
LOX IMVI = assay: Cytotoxicity against human LOXIMVI cells assessed as cellular growth at 10 uM after 48 hrs by SRB assay; summary of the method: as §5
SR = assay: Cytotoxicity against human SR cells assessed as cellular growth at 10 uM after 48 hrs by SRB assay; summary of the method: as §1
SNB-75 = assay: Cytotoxicity against human SNB75 cells assessed as cellular growth at 10 uM after 48 hrs by SRB assay; summary of the method: as §1
IGROV-1 = assay: Cytotoxicity against human IGROV1 cells assessed as cellular growth at 10 uM after 48 hrs by SRB assay; summary of the method: as §5
HL-60(TB) = assay: Cytotoxicity against human HL-60(TB) cells assessed as cellular growth at 10 uM after 48 hrs by SRB assay
HOP-92 = assay: Antitumor activity against human HOP92 cells after 48 hrs by SRB assay; conditions: HOP-92, 48 h; summary of the method: as §2
KM12 = assay: Antitumor activity against human KM12 cells after 48 hrs by SRB assay; conditions: KM12, 48 h; summary of the method: as §2
SW-620 = assay: Antitumor activity against human SW620 cells after 48 hrs by SRB assay; conditions: SW-620, 48 h; summary of the method: as §3
[3] = read-out: LC50 (the source's name)
[4] = read-out: pLC50 (the source's name) (converted)

In the case of `COc1cc(/C(=C2\O[C@@H]([C@H]3COC(C)(C)O3)[C@H]3OC(C)(C)O[C@@H]23)c2ccc3ccccc3c2)cc(OC)c1OC`, the Activity (UACC-257) is reported as 45.86%, the Activity (SN12C) is reported as 24.83% and the GI50 (MDA-MB-435) is reported as 3.61 µM. For the same compound, the TGI (MDA-MB-435) was 17.5 µM, the CC50 (MDA-MB-435; [3]) was > 100 µM and the Activity (MCF7) was 22.8%. For the same compound, the GI50 (UO-31; read-out: GI50) was 3.47 µM, the CC50 (UO-31; [3]) was > 100 µM and the TGI (UO-31; read-out: TGI) was > 100 µM. For the same compound, the GI50 (UO-31; read-out: pGI50 (converted)) was 3.47 µM, the CC50 (UO-31; [4]) was > 100 µM and the TGI (UO-31; read-out: pTGI (converted)) was > 100 µM. The Activity (SK-MEL-2) was -49.67%, the Activity (NCI-H23) was 46.18% and the CC50 (BT-549; [3]) was > 100 µM. For the same compound, the GI50 (BT-549; read-out: pGI50 (converted)) was 3.24 µM, the CC50 (BT-549; [4]) was > 100 µM and the TGI (BT-549; read-out: pTGI (converted)) was 8.13 µM. For the same compound, the CC50 (HCT-15; [3]) was > 100 µM, the CC50 (HCT-15; [4]) was > 100 µM and the Activity (Malme-3M [1]) was -25.39%. For the same compound, the Activity (MDA-MB-231) was 13.6%, the GI50 (T47D; read-out: GI50) was 3.45 µM and the CC50 (T47D; [3]) was > 100 µM. For the same compound, the TGI (T47D; read-out: TGI) was 40.6 µM, the GI50 (T47D; read-out: pGI50 (converted)) was 3.47 µM and the CC50 (T47D; [4]) was > 100 µM. For the same compound, the TGI (T47D; read-out: pTGI (converted)) was 40.7 µM, the GI50 (Malme-3M [2]) was 2.07 µM and the LC50 (concentration killing 50% of cells present at time zero) (Malme-3M [2]) was > 100 µM. For the same compound, the TGI (Malme-3M [2]) was 5.59 µM, the Activity (EKVX) was 53.7% and the GI50 (OVCAR-3) was 2.39 µM. The TGI (OVCAR-3) was 5.67 µM, the CC50 (OVCAR-3; [3]) was 21.7 µM and the Activity (LOX IMVI) was 46.36%. For the same compound, the Activity (SR) was 51.36%, the Activity (SNB-75) was 41.12% and the Activity (IGROV-1) was -21.44%. For the same compound, the Activity (HL-60(TB)) was 59.17%, the GI50 (HOP-92) was 2.67 µM and the TGI (HOP-92) was 13.3 µM. For the same compound, the CC50 (HOP-92; [3]) was > 100 µM, the GI50 (KM12) was 6 µM and the LC50 (KM12) was > 100 µM. For the same compound, the TGI (KM12) was > 100 µM, the GI50 (SW-620; read-out: GI50) was 4.31 µM and the CC50 (SW-620; [3]) was > 100 µM. The TGI (SW-620; read-out: TGI) was > 100 µM, the GI50 (SW-620; read-out: pGI50 (converted)) was 4.27 µM and the CC50 (SW-620; [4]) was > 100 µM. The TGI (SW-620; read-out: pTGI) was > 100 µM.
